One experiment concerns HDAC isoforms. To be noted: cited from earlier work.
Experiment [1] concerns HCT116 colorectal cancer cell line. The experiment can be described thus: Cytoproliferation. To be noted: for effect on cell growth: HCT116, 96 hours, up to the highest concentration tested, 5 μM; for effect on cytoproliferation at lower concentrations: HCT116, 0.01, 0.1 and 1.0 nM (data not shown). The class given is cell-based. A digest of the protocol:
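HCT116 colorectal carcinoma cells seeded at 3×10⁴ cells/well in quadruplicate, attached overnight. Medium then replaced with fresh medium containing test compound; incubated 96 hours at 37 °C, 5% CO₂. CellTiter 96 One Solution MTS reagent added for 1.5 h at 37 °C, absorbance read at 490 nm. Points are mean of two experiments, 4 replicates each, with SEM.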

Experiment [2] concerns global H3K9 acetylation in HCT116 cells. Description: Western blot of global histone H3K9 acetylation. The class given is cell-based. To be noted: HCT116, 24 hours, 100 nM and 1 μM; for induction of global H3K9 (H3) acetylation: 10 nM; for concentration at which increase of global H3K9 acetylation was observed: tested at 10 nM. The gist of the method:
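HCT116 cells exposed 24 hours to test compound at 10 nM, 100 nM or 1 μM, or to DMSO. Lysed in RIPA buffer (50 mmol/L Tris-HCl, 1% NP-40, 0.25% deoxycholate, 150 mmol/L NaCl, 50 mmol/L NaF). Protein quantified by DC assay, 30 μg/lane run on SDS-PAGE. Blots probed for acetyl-H3 with β-actin loading control, detected by dye-conjugated secondaries on infrared scanner.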
(A western blot detects proteins with antibodies after separation by electrophoresis.)

A further experiment addresses T1, recombinant HDAC6 (Homo sapiens, UniProt Q9UBN7).
T1 sequence (Q9UBN7 1-1215): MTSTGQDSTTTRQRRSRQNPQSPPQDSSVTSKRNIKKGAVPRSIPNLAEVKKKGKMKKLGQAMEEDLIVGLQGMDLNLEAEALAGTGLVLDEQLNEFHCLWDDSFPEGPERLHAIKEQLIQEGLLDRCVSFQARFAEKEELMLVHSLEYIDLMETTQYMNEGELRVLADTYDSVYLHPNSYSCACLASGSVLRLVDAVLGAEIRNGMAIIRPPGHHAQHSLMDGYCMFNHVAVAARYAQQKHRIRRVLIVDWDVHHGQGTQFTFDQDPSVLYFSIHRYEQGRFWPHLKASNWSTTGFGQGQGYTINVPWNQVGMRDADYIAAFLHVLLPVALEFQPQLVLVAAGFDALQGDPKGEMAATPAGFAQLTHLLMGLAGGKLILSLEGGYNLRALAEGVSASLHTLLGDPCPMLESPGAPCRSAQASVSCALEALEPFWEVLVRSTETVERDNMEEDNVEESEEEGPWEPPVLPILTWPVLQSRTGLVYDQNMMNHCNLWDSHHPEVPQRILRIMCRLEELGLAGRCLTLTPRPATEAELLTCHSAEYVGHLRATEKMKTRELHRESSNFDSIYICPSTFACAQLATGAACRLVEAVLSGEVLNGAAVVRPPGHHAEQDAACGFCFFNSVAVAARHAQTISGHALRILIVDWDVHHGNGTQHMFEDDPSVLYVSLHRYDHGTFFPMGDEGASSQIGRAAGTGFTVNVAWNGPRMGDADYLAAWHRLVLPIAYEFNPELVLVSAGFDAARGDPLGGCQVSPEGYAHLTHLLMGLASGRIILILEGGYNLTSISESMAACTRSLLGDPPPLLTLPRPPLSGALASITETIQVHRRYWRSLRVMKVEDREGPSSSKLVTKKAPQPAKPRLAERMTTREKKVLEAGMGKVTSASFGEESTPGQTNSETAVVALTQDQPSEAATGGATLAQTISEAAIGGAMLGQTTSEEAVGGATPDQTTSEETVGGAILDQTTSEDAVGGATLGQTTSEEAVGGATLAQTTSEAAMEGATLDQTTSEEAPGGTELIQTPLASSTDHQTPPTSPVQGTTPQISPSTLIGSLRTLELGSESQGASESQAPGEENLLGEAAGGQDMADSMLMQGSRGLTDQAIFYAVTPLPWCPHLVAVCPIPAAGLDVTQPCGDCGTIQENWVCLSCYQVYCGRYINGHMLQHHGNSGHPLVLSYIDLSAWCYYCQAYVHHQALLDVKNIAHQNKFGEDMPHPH
The experiment can be described thus: Fluorimetric HDAC activity assay, recombinant HDAC6. The class given is biochemical. To be noted: 0–5 μM.

In the next experiment the target is recombinant HDAC1 (Homo sapiens, UniProt Q13547). Description: Fluorimetric HDAC activity assay, recombinant HDAC1. The class given is biochemical. Particulars: at 0.1 μM, 1 hour.
Sequence of recombinant HDAC1 (Q13547 whole entry): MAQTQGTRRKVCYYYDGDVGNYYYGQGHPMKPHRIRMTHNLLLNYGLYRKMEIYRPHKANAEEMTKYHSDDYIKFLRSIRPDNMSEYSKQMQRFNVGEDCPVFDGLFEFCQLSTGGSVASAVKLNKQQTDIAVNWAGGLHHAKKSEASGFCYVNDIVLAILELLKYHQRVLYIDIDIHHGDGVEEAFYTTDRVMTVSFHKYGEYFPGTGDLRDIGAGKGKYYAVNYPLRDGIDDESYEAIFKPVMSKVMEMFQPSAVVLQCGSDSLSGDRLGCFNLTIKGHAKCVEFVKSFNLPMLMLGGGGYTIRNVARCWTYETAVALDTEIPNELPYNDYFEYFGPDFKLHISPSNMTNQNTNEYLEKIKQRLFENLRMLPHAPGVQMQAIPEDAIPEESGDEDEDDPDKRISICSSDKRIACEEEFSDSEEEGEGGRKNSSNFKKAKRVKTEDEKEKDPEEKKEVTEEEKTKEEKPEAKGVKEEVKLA
Another experiment has as its system human cancer cells. To be noted: cited from earlier work.

Entries after “also recorded” stand apart in the source; their conditions may differ. A value given as a limit tells only on which side of the number the result lay.

One may read the GI50 as the concentration at which growth is held to half of that of the control. A high value points to lower sensitivity of the cells.

Turning to `CCCCCCCC(=O)SCCC=CC1CC(=O)NCc2nc(cs2)C2=NC(C)(CS2)C(=O)NC(C(C)C)C(=O)O1` (single isomer, unassigned) [enantiomer of largazole], the “potency in inhibiting HDAC isoforms relative to largazole” value with HDAC isoforms was “three times less potent”.

For the compound `CCCCCCCC(=O)SCC/C=C/[C@@H]1CC(=O)NCc2nc(cs2)C2=N[C@](C)(CS2)C(=O)N[C@@H](C(C)C)C(=O)O1` [Analogue 12], the “effect on cell growth” value in experiment [1] is recorded as “minimal effect”. In addition, the “induction of global H3K9 (H3) acetylation” value (“induction of global H3K9” for short) in experiment [2] is “very little induction; also recorded: slight increase; also recorded: no change; also recorded: slight induction”.

With `CCCCCCCC(=O)SCC/C=C/[C@@H]1CC(=O)NCc2nc(cs2)C2=N[C@@](C)(CS2)C(=O)N[C@H](Cc2cccc3ccccc23)C(=O)O1` [Analogue 16a], in experiment [1], the “effect on cell growth” value is on record as “minimal effect; also recorded: no effect”. For the same compound, in experiment [2], the “induction of global H3K9” value is given as “very little induction; also recorded: no change; also recorded: failed to induce”. The “HDAC6 specific inhibition (comparison among analogues)” value at recombinant HDAC6 is “least amount”.

For `C=CCC1NC(=O)C2(C)CSC(=N2)c2csc(n2)CNC(=O)CC(C=CCCSC(=O)CCCCCCC)OC1=O` (stereo not shown) [Analogue 16b], in experiment [1], the “effect on cytoproliferation at lower concentrations” value was “No significant effect” and the “effect on cell growth” value was “significant effect”. For the same compound, in experiment [2], the “induction of global H3K9” value is given as “greatest induction; also recorded: robust induction” and the “concentration at which increase of global H3K9 acetylation was observed” value (“concentration at which increase” for short) is 100 nM.

With `CCCCCCCC(=O)SCC/C=C/[C@@H]1CC(=O)NCc2nc(cs2)C2=N[C@@](C)(CS2)C(=O)N[C@@H](Cc2cccc3ccccc23)C(=O)O1` [Analogue 16c], in experiment [1], the “effect on cytoproliferation at lower concentrations” value is reported as “No significant effect” and the “effect on cell growth” value is on record as “significant effect”. In experiment [2], the “induction of global H3K9” value was “greatest induction; also recorded: robust induction” and the “concentration at which increase” value worked out at 10 nM. For the same compound, the “inhibition of HDAC1 activity” value on recombinant HDAC1 is “about 15%”.

In the case of `CCCCCCCC(=O)SCCC=CC1CC(=O)NCc2nc(cs2)C2=NC(C)(CS2)C(=O)NC(C(C)C)C(=O)O1` (stereo not shown) [C-2 epimer of largazole], the “inhibitory potency against HDAC isoforms” value with HDAC isoforms is reported as “sub-micromolar”.

On to `CCCCCCCC(=O)SCCC=CC1CC(=O)NCc2nc(cs2)C2=NC(C)(CS2)C(=O)NC(Cc2ccc(O)cc2)C(=O)O1` [L-tyrosine analogue], for which the “selectivity toward human cancer cells over normal cells” value in the experiment with human cancer cells is recorded as 100 fold.

`CCCCCCCC(=O)SCC/C=C/[C@@H]1CC(=O)NCc2nc(cs2)C2=N[C@@](C)(CS2)C(=O)N[C@@H](C(C)C)C(=O)O1` [largazole, reference compound] returned a GI50 in experiment [1] (Homo sapiens, HCT-116, 96 h) of less than 10 nM. Further, the “concentration at which increase” value in experiment [2] stood at 10 nM.

These data come from paper PMC4188730 (European journal of medicinal chemistry, 2014).
